Experimental data reported in ChEMBL document CHEMBL1221364 (Bioorg Med Chem, 2010).

Legend:
[1] = Displacement of [3H]SCH23390 from D1 like receptor in pig striatal tissue by topcount scintillation counting; format: tissue-based, Sus scrofa, Striatum
Outline: (§1)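 Porcine striatal membranes (P2 pellet, washed in 50 mM Tris pH 7.4), 75 µg protein per tube in 50 mM Hepes, 4 mM MgCl2, pH 7.4. Nonspecific binding was defined with 5 µM butaclamol. Incubation was 37 °C for 30 min, then filtration and scintillation counting. Ki was derived by Cheng-Prusoff and D2/D1 Ki compared.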

[2] = Displacement of [3H]spiperone from D2 like receptor in pig striatal tissue by topcount scintillation counting; format: tissue-based, Sus scrofa, Striatum; outline: as §1
Sus scrofa = organism: Sus scrofa; experiment: Selectivity ratio of Ki for pig D2-like receptor to Ki for pig D1-like receptor
Outline: as §1, with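 “7.4. D1-like sites were labelled with 1 nM [3H]SCH-23390. D2-like sites were labelled with 0.15 nM [3H]spiperone plus 50 nM ketanserin.” for “7.4.”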

[3] = molecular target: 5-hydroxytryptamine receptor 7 (Homo sapiens, UniProt P34969); experiment: Binding affinity to 5HT7 receptor
Chain of 5-hydroxytryptamine receptor 7 (P34969 whole entry): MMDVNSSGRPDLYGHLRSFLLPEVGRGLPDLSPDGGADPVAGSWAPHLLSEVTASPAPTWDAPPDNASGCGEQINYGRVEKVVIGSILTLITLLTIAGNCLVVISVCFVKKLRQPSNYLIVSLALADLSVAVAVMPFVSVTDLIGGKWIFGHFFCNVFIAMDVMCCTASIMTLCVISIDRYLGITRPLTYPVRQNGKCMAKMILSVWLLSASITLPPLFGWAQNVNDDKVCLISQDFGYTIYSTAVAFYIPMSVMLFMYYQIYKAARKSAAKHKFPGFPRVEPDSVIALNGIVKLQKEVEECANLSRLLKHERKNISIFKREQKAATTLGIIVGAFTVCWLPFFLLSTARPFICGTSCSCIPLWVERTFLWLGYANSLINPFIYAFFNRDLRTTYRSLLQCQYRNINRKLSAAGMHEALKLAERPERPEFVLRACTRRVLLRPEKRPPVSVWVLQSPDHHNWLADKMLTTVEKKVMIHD

[4] = molecular target: T1, Alpha-1A adrenergic receptor (Homo sapiens, UniProt P35348); experiment: Binding affinity to adrenergic alpha1A receptor
T1 sequence (P35348 whole entry): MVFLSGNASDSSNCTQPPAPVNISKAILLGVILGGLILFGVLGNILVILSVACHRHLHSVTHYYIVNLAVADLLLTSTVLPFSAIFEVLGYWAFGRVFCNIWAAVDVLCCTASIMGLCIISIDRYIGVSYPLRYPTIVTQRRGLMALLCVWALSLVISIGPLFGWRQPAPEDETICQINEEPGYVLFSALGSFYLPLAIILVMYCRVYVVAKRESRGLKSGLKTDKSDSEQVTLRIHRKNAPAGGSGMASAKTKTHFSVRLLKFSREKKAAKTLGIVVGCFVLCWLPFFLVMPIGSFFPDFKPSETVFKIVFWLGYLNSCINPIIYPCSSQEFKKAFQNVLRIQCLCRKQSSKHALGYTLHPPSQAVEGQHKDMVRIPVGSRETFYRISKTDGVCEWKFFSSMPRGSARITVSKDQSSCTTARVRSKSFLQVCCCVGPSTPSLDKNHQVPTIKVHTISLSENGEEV

[5] = molecular target: T2, Alpha-2A adrenergic receptor (Homo sapiens, UniProt P08913); experiment: Binding affinity to adrenergic alpha2A receptor
T2 sequence (P08913 whole entry): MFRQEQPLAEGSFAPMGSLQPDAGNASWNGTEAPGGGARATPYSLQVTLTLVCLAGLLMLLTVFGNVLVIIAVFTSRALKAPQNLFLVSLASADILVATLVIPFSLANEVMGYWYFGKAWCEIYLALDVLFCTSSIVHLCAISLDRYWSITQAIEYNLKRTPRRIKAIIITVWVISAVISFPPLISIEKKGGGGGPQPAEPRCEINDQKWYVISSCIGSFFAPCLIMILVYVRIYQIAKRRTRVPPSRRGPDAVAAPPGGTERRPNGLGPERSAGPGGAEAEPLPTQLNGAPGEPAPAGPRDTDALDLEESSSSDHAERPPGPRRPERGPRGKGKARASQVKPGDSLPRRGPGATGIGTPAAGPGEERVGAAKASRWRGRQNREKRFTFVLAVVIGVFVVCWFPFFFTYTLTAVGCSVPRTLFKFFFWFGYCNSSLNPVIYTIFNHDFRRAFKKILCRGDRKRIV

[6] = molecular target: T3, Alpha-2B adrenergic receptor (Homo sapiens, UniProt P18089); experiment: Binding affinity to adrenergic alpha2B receptor
T3 sequence (P18089 whole entry): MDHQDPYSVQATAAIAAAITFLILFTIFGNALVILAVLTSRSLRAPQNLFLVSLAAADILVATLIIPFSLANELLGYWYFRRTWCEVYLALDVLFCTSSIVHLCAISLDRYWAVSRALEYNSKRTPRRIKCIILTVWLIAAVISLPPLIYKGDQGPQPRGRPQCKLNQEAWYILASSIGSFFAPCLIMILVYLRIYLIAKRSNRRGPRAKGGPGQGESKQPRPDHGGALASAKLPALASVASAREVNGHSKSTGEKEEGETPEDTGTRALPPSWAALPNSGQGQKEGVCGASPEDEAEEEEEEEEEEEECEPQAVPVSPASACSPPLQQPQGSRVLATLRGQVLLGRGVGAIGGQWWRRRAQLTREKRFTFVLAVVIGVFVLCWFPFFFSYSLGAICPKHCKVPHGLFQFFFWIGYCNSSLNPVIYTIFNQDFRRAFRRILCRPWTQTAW

[7] = molecular target: T4, Alpha-2C adrenergic receptor (Homo sapiens, UniProt P18825); experiment: Binding affinity to adrenergic Alpha-2C receptor
T4 sequence (P18825 whole entry): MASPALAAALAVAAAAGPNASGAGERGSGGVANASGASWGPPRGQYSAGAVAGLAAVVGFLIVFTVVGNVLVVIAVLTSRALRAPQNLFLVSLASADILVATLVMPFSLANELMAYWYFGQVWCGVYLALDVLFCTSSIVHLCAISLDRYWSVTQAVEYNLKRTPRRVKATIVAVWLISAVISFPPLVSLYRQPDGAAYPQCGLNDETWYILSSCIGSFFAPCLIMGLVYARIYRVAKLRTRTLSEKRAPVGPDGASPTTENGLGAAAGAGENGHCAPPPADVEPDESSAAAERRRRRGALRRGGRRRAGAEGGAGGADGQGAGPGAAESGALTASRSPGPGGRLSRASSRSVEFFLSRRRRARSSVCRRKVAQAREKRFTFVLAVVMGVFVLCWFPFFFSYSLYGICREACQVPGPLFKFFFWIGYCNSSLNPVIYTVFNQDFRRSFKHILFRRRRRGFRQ

[8] = molecular target: Kappa-type opioid receptor (Homo sapiens, UniProt P41145); experiment: Binding affinity to […] opioid receptor
Chain of Kappa-type opioid receptor (P41145 whole entry): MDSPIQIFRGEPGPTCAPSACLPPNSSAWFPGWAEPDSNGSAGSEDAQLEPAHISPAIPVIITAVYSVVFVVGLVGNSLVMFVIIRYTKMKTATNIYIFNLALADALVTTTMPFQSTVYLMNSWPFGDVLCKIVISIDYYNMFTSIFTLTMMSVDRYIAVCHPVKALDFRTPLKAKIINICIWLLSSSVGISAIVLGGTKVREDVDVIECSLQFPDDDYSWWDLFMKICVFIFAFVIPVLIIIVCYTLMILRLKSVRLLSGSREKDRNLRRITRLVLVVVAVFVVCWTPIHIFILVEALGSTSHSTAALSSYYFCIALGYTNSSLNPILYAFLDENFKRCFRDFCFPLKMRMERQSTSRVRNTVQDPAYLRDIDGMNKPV

D(1A) dopamine receptor [9] = molecular target: T5, D(1A) dopamine receptor (Homo sapiens, UniProt P21728); experiment: Binding affinity to dopamine D1 receptor
T5 sequence (P21728 whole entry): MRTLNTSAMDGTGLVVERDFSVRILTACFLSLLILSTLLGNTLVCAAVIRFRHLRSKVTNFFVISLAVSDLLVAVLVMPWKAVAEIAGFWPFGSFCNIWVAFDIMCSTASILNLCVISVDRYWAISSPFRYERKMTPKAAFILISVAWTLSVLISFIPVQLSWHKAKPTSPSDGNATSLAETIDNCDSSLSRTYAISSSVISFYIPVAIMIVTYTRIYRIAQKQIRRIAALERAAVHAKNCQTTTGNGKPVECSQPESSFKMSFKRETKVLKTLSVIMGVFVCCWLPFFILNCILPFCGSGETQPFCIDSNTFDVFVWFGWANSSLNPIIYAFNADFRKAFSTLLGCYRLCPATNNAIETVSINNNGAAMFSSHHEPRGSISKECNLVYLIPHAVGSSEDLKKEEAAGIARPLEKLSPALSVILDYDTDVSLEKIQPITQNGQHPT

D(3) dopamine receptor = D(3) dopamine receptor (Homo sapiens, UniProt P35462); experiment: Binding affinity to dopamine D3 receptor
Chain of D(3) dopamine receptor (P35462 whole entry): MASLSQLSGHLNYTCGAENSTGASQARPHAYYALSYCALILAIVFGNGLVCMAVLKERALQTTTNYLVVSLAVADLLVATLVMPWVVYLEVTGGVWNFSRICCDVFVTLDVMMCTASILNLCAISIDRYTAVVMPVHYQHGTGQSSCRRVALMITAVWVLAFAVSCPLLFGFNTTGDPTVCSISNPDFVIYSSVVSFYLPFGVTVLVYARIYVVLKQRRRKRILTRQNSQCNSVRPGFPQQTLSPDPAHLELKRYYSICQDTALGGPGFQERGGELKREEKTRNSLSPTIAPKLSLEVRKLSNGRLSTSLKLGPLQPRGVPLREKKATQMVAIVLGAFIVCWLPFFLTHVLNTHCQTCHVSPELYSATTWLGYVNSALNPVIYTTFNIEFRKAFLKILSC

D(4) dopamine receptor = molecular target: T6, D(4) dopamine receptor (Homo sapiens, UniProt P21917); experiment: Binding affinity to dopamine D4 receptor
T6 sequence (P21917 whole entry): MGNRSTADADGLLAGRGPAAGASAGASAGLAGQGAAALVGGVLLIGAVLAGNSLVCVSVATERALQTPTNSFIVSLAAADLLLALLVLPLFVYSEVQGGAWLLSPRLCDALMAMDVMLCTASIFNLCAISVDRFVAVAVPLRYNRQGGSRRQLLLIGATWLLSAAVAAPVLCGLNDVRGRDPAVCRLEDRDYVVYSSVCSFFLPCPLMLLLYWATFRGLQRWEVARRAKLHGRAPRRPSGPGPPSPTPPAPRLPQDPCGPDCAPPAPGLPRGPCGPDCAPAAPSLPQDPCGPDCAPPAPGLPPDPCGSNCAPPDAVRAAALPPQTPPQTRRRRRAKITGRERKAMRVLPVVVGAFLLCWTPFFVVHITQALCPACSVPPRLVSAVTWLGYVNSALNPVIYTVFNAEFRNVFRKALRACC

D(1B) dopamine receptor = D(1B) dopamine receptor (Homo sapiens, UniProt P21918); experiment: Binding affinity to dopamine D5 receptor
Chain of D(1B) dopamine receptor (P21918 whole entry): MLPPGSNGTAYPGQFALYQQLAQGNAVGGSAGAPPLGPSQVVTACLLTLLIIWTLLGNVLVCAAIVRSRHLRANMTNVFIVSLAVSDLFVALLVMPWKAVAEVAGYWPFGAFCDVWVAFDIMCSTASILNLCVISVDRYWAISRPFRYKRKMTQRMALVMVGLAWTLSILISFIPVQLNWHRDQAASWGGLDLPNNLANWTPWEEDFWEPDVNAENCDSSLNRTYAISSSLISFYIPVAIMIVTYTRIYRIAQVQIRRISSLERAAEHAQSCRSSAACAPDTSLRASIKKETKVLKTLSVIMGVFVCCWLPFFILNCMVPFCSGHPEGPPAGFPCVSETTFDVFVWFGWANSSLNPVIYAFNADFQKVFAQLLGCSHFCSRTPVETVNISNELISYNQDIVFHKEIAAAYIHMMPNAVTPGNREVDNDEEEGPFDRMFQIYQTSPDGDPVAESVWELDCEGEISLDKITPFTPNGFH

D(1A) dopamine receptor [10] = molecular target: T5, D(1A) dopamine receptor; experiment: Agonist activity at human D1 receptor assessed as cAMP accumulation; format: functional
[11] = molecular target: T7, 5-hydroxytryptamine receptor 3A (Homo sapiens, UniProt P46098); experiment: Binding affinity to 5HT3 receptor
T7 sequence (P46098 whole entry): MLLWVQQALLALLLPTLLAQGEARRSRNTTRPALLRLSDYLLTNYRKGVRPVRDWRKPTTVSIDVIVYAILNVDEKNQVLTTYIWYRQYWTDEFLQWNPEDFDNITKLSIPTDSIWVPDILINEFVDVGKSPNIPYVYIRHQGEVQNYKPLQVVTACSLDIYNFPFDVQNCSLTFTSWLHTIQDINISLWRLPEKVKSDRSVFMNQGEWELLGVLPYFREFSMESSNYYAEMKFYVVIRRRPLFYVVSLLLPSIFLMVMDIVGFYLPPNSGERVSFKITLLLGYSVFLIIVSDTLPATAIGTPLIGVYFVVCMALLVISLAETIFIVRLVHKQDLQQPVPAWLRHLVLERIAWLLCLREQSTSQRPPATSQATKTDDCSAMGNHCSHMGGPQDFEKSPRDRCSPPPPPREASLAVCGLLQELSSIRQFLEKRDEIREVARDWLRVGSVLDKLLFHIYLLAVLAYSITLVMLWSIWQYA

Oc1ccc2c(c1O)CC[C@@H]1CCNC[C@@H]21 (relative stereo)
Ki [1]: 850 nM
Ki [2]: 670 nM
Selectivity Index (Sus scrofa): 0.8

Oc1ccc2c(c1O)C[C@@H](c1ccccc1)[C@@H]1CCNC[C@@H]21
Ki [3]: 220 nM
Ki [4]: 340 nM
Ki [5]: 3.5 nM
Ki [6]: 6.4 nM
Ki [7]: 1.1 nM
Ki [8]: 820 nM
Ki (D(1A) dopamine receptor [9]): 18 nM
Ki (D(3) dopamine receptor): 130 nM
Ki (D(4) dopamine receptor): 2650 nM
Ki (D(1B) dopamine receptor): 2.8 nM
Ki [1]: 6 nM
Ki [2]: 440 nM
EC50 (D(1A) dopamine receptor [10]): 0.64 nM
Ki [11]: 870 nM

Oc1ccc2c(c1O)CC[C@@H]1CCNC[C@H]21 (relative stereo)
Ki [1]: 6800 nM
Ki [2]: 2800 nM
Selectivity Index (Sus scrofa): 0.4

CN1CCc2cc(Cl)c(O)cc2[C@@H](c2ccccc2)C1 [SCH-23390]
Ki [1]: 0.79 nM
